Bioassay records from PubChem BioAssay.
An excerpt weighted towards active compounds, which were near 2.5% of everything screened.
CHO parental Ca – ATP-evoked calcium signal inhibitors, parental CHO, primary screen, counter-screen for OX1R antagonist project, cell-based, fluorescence, Fluo-8 calcium dye; parental CHO-K1, ATP-induced calcium, Fluo-8 fluorescence; inhibition, % at 5.6 µM; actives 0.63% (n = 330,000); AID 463079, 2010;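 active = inhibition above that plate's mean sample inhibition plus 3 SD, cut at about 26% in these data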;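 note: 0% = ATP-challenged DMSO wells and 100% = DMSO wells without ATP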
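test system = CHO parental line | reagent = ATP stimulus | measured by = intracellular calcium via Fluo-8 no-wash fluorescent dye | control set = ATP and no-ATP DMSO wells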
OX1R antag-1 – antagonists of human orexin 1 receptor (OX1R). Orexin/Hypocretin receptor type 1 (Homo sapiens), O43613. OX1R-expressing cells, FRET antagonist read-out. inhibition, % at 6.6 µM. actives 1.8% (n = 330,000). AID 485270, 2010; in the data active = inhibition mostly above about 38%, no sharp cut-off; inactive = mostly below about 40%;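 note: 0% = agonist challenge alone and 100% = reference antagonist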
Target sequence (O43613 whole entry, looked up): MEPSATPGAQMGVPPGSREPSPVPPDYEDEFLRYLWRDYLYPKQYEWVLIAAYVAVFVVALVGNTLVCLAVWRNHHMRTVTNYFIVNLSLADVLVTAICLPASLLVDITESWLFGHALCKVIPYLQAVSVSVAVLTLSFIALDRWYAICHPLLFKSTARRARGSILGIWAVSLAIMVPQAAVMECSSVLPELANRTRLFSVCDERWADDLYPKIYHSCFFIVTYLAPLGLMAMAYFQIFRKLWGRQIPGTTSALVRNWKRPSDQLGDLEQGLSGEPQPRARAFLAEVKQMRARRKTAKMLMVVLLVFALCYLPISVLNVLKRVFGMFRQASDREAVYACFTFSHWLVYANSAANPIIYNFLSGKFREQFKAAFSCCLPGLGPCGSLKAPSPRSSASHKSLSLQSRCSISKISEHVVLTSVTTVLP
TRPN1 ag – zebrafish TRPN1 channel agonists, primary screen, cell-based, HEK293, calcium fluorescence. actives 0.18% (n = 220,000). activation, % at 3 µM. HEK293 zebrafish TRPN1-YFP, Fluo-8 calcium fluorescence; 100% = response to 87 µM carbachol. transient receptor potential cation channel N1 (TRPN1/NompC), Danio rerio. AID 1424, 2008;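 active = activation above its plate's cutoff, the mean activation of test wells on that plate plus 3 SD, cut at about 19% in these data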;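 note: 0% = DMSO alone and 100% = 87 µM carbachol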
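Material: zebrafish TRPN1-YFP in HEK293 cells. Doses: one dose of 3 µM, 0.3% DMSO. Incubation: dye 1 h 37 °C plus 30 min RT. Measured by: intracellular calcium fluorescence with Fluo-8.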
TRPML3 agonist – human TRPML3 channel agonists, primary screen, cell-based, HEK293 TRPML3-YFP, Fluo-8 calcium fluorescence, 3 µM; 100% = the carbachol control signal; activation, % at 3 µM; Mucolipin-3 (Homo sapiens), Q8TDD5; actives 0.29% (n = 220,000);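 active = activation above its plate's cutoff, the mean activation of the plate's test wells plus 3 SD, cut at about 12% in these data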;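 note: 0% = DMSO only wells and 100% = carbachol wells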
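system = HEK293 cells stably carrying human TRPML3-YFP | doses = one concentration, 3 µM nominal, 0.3% DMSO | timing = dye loading 1 h 37 °C then 30 min ambient, 125 s read | detection = Fluo-8 calcium dye fluorescence, ex 470-495, em 515-575 nm | benchmarks = high control carbachol 87 µM, low control DMSO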
OX1R antag-2 – OX1R (HCRTR1) antagonists, primary screen, fluorescence, CHO/OX1R cells, Fluo-8 calcium, orexin A | Orexin/Hypocretin receptor type 1 (Homo sapiens), O43613 | Fluo-8 calcium fluorescence | inhibition, % at 5 µM | actives 0.43% (n = 330,000);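 active = inhibition above its plate's threshold, mean inhibition of all tested compounds on the plate plus 3 SD, cut at about 37% in these data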;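 note: 0% = orexin A challenge wells and 100% = SB-334867-A antagonist wells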
OX1R Fluo8 conf – OX1R (HCRTR1) antagonists, confirmation, fluorescence, CHO/OX1R cells, Fluo-8 calcium, orexin A; shares compounds with OX1R antag-2; orexin A calcium Fluo-8 fluorescence; AID 492963, 2010; inhibition, % at 5 µM; actives 38% (n = 1,100); in the data active = inhibition above about 29%;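 note: 0% = agonist challenge alone and 100% = reference antagonist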
CHO Ca triplic – ATP-evoked calcium inhibition in parental CHO, counter-screen for OX1R antagonist project, cell-based, fluorescence, CHO-K1, triplicate | shares compounds with OX1R antag-2 | ATP-induced calcium, Fluo-8 fluorescence | inhibition, % at 5.6 µM | actives 9.3% (n = 1,100);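 active = inhibition above a per-plate limit, the mean inhibition of that plate's test compounds plus 3 SD, cut at about 25% in these data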;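 note: 0% = ATP challenge with DMSO and 100% = DMSO without ATP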
* hit, by the source's call.

How did O=C(c1ccccc1)N1CCN(c2nc3ccc([N+](=O)[O-])cc3s2)CC1 do in these assays?
CHO parental Ca: 24; OX1R antag-1: 31; TRPN1 ag: 0; TRPML3 agonist: 1; OX1R antag-2: 23; OX1R Fluo8 conf: 27; CHO Ca triplic: 22

Results for O=C(CN1CCN(S(=O)(=O)c2cccc(F)c2)CC1)NCC1(N2CCOCC2)CCCCC1 ?
CHO parental Ca: -17; OX1R antag-1: -4; OX1R antag-2: -28

Results for Cc1ccc(SC/C(O)=C(\C#N)c2nc3ccccc3s2)cc1 ?
CHO parental Ca: -6; OX1R antag-1: 72; TRPN1 ag: 1; TRPML3 agonist: 1; OX1R antag-2: 2

How did Cc1ccc(C(CC(=O)N2CCNCC2)c2ccccc2)c(O)c1C (stereo not given) do in these assays?
CHO parental Ca: -4; OX1R antag-1: 2; OX1R antag-2: 34; OX1R Fluo8 conf: 41*; CHO Ca triplic: 31*

How did CCS(=O)(=O)c1ncc(Cl)c(C(=O)Nc2ccc(C)cc2)n1 do in these assays?
CHO parental Ca: 26; OX1R antag-1: 51; OX1R antag-2: 28; OX1R Fluo8 conf: 32*; CHO Ca triplic: 20

Results for CCOC(=O)N1CCN(C(=O)c2ccc3c(c2)NC(=O)C(N2CCOCC2)S3)CC1 (stereo not given) ?
CHO parental Ca: 6; OX1R antag-1: 9; TRPN1 ag: 1; TRPML3 agonist: 1; OX1R antag-2: 28; OX1R Fluo8 conf: 4; CHO Ca triplic: -1

How did COC(=O)c1c(NC(=O)Cc2ccccc2)sc2c1CCN(C(C)C)C2 do in these assays?
CHO parental Ca: -14; OX1R antag-1: 8; OX1R antag-2: -19

How did CC(=O)N1CCN(S(=O)(=O)c2cccc(C(=O)Nc3ccc(C)cn3)c2)CC1 do in these assays?
CHO parental Ca: -7; OX1R antag-1: 2; OX1R antag-2: 0

What do the screens show for `CC(C)(C)c1ccc(S(=O)(=O)N(CCCN2CCOCC2)Cc2cccs2)cc1`?
CHO parental Ca: -20; OX1R antag-1: 21; TRPN1 ag: 0; TRPML3 agonist: 1; OX1R antag-2: 103*; OX1R Fluo8 conf: -10; CHO Ca triplic: -8

Results for COc1cccc(N2CCN(c3ccc4nnc(CCC(=O)Nc5ccccc5OC)n4n3)CC2)c1 ?
CHO parental Ca: -22; OX1R antag-1: 2; OX1R antag-2: -6

Results for CC(C)(C)NC(=O)COC(=O)c1ccc(NC(=O)CC#N)cc1 ?
CHO parental Ca: 1; OX1R antag-1: 6; TRPN1 ag: 1; TRPML3 agonist: 1; OX1R antag-2: 27; OX1R Fluo8 conf: 5; CHO Ca triplic: -5

How did Cn1c(=O)c(C(=O)NNC(=O)c2ccc(Br)cc2)c(O)c2ccccc21 do in these assays?
CHO parental Ca: 19; OX1R antag-1: 7; OX1R antag-2: 27; OX1R Fluo8 conf: 8; CHO Ca triplic: 16

How did O=C1c2ccccc2-c2n[nH]c(=O)c3ccc(N4CCCCC4)c1c23 do in these assays?
CHO parental Ca: -26; OX1R antag-1: 85; TRPN1 ag: -3; TRPML3 agonist: 0; OX1R antag-2: 26; OX1R Fluo8 conf: 14; CHO Ca triplic: 14

What do the screens show for `Cc1c(C(=O)OCC(=O)N(C)c2ccccc2)oc2ccccc12`?
CHO parental Ca: -15; OX1R antag-1: 32; OX1R antag-2: -13

What do the screens show for `O=C(c1ccco1)N1CCN(c2ncccn2)CC1`?
CHO parental Ca: 12; OX1R antag-1: -6; TRPN1 ag: 1; TRPML3 agonist: 1; OX1R antag-2: 23; OX1R Fluo8 conf: 5; CHO Ca triplic: 4

How did O=C(Nc1nnc(-c2ccc(Cl)cc2)o1)c1nc2ccccc2s1 do in these assays?
CHO parental Ca: -3; OX1R antag-1: -2; TRPN1 ag: 0; TRPML3 agonist: 0; OX1R antag-2: 32; OX1R Fluo8 conf: -4; CHO Ca triplic: 4

What do the screens show for `CC1CCCC(C)N1C(=O)COC(=O)c1cc(-c2cccs2)nn1-c1ccccc1` (stereo not given)?
CHO parental Ca: -23; OX1R antag-1: 5; OX1R antag-2: -32

How did COc1nc(N(c2ccccc2)c2ccccc2)nc(-n2ccnc2)n1 do in these assays?
CHO parental Ca: 11; OX1R antag-1: 73; TRPN1 ag: 4; TRPML3 agonist: 3; OX1R antag-2: 45*; OX1R Fluo8 conf: 43*; CHO Ca triplic: 2

How did O=C(Nc1cccc(Cl)c1)Nc1nc(-c2ccc(Cl)cc2)cs1 do in these assays?
CHO parental Ca: 19; OX1R antag-1: 18; TRPN1 ag: 3; TRPML3 agonist: 0; OX1R antag-2: 29; OX1R Fluo8 conf: 2; CHO Ca triplic: 60*

Results for CC(=O)c1ccc(OCC(=O)OCC(=O)NCc2ccco2)cc1 ?
CHO parental Ca: -14; OX1R antag-1: 0; OX1R antag-2: 2

How did Cc1cccc(OCC(=O)Nc2ccncc2)c1C do in these assays?
CHO parental Ca: 26; OX1R antag-1: 5; OX1R antag-2: 25; OX1R Fluo8 conf: 16; CHO Ca triplic: 51*

Results for O=C1CN(C(=O)CCCc2c[nH]c3ccccc23)c2ccccc2N1 ?
CHO parental Ca: -4; OX1R antag-1: 36; TRPN1 ag: 1; TRPML3 agonist: 1; OX1R antag-2: 59*; OX1R Fluo8 conf: 30*; CHO Ca triplic: 1

What do the screens show for `CC(C)CCc1noc(CN(C)CCC2CCOCC2)n1`?
CHO parental Ca: -2; OX1R antag-1: 15; TRPN1 ag: -1; TRPML3 agonist: 1; OX1R antag-2: 11

How did COc1ccc(-c2nc(NC3=NCCCCC3)sc2C)cc1 do in these assays?
CHO parental Ca: -19; OX1R antag-1: 14; TRPN1 ag: -2; TRPML3 agonist: -1; OX1R antag-2: 55*; OX1R Fluo8 conf: 20; CHO Ca triplic: -3

How did CC(=O)Oc1ccc(N2C(=O)c3cccc4c([N+](=O)[O-])ccc(c34)C2=O)cc1 do in these assays?
CHO parental Ca: 25; OX1R antag-1: 30; OX1R antag-2: 44*; OX1R Fluo8 conf: 35*; CHO Ca triplic: 29*

Results for COc1ccc(C2CC(=O)N(C)c3ccccc3S2)cc1 (stereo not given) ?
CHO parental Ca: -8; OX1R antag-1: 14; TRPN1 ag: -2; TRPML3 agonist: 0; OX1R antag-2: -11
